Data: the array DNA melting data of Ke et al. (doi:10.1101/2024.01.08.574731)

Key:
[1] = melting temperature; fluorescence melt of hairpins on a sequencing array, two-state fit, raised by 9.35 °C to match UV melts; conditions: sodium 0.088 M
Summary of the method: (§1)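 In 50 mM Na-HEPES pH 8.0 containing 25 mM NaCl, hairpins from the library on a sequenced MiSeq flow cell were imaged for Cy3 fluorescence at 2.5 °C steps up to 60 °C, with Cy3 and quencher oligos annealed. After normalisation to pre-quench Cy3 and to control constructs, two-state fits with bootstrapping gave melting temperature and folding enthalpy. Four replicates were combined by inverse-variance weighting, and fitted temperatures were shifted up by 9.35 °C to match UV melts.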

[2] = folding enthalpy; higher = less favourable; fluorescence melt of hairpins on a sequencing array, two-state fit; conditions: sodium 0.088 M
Summary of the method: as §1

Sequence	Tm [1]	folding enthalpy [2]
GCGACTACGAAAGTACGC (((..(((....))))))	42.5 °C	-25.8 kcal/mol
GCGACTACTCGC ((((....))))	46.6 °C	-23.2 kcal/mol
GCGACTCGAAAGAGCCGC (((.(((....))).)))	60.2 °C	-47 kcal/mol
GCGACTCTCGC ((((...))))	49.3 °C	-22.2 kcal/mol
GCGACTCTTCGC ((((....))))	50.6 °C	-23 kcal/mol
GCGACTGCTCGC ((((....))))	50.4 °C	-16.5 kcal/mol
GCGACTGGAAACAGTTGC ((.((((....)))).))	55.5 °C	-45.4 kcal/mol
GCGACTTTTCGC ((((....))))	49 °C	-21.6 kcal/mol
GCGAGAACGAAAGTTCGC (((..(((....))))))	55.4 °C	-15 kcal/mol
GCGAGAACTCGC ((((....))))	54.9 °C	-27.4 kcal/mol
GCGAGACTCGC ((((...))))	49 °C	-10.2 kcal/mol
GCGAGATCGAAAGATCGC (((..(((....))))))	52.1 °C	-24.3 kcal/mol
GCGAGCGAAAGCTACGC ((((((....))).)))	62.6 °C	-18 kcal/mol
GCGAGCGAAAGCTATCGC ((((((....)))..)))	54.6 °C	-23.3 kcal/mol
GCGAGCGAAAGCTCCGC ((((((....))).)))	65.4 °C	-18.2 kcal/mol
GCGAGCGAAAGCTGACGC ((((((....)))..)))	51.1 °C	-24.7 kcal/mol
GCGAGCGGAAACACCCGC (((.(.(....).).)))	36.4 °C	-13.8 kcal/mol
GCGAGCGGAAACACTCGC (((((.(....).)))))	56.2 °C	-48.3 kcal/mol
GCGAGCGGAAACGTTCGC ((((.((....)).))))	63.4 °C	-41.2 kcal/mol
GCGAGCTCGAAAGAGCGC (((..(((....))))))	54.9 °C	-9.24 kcal/mol
GCGAGGCGAAAGCATGGC ((.(.((....)).).))	49.3 °C	-16.4 kcal/mol
GCGAGGCGAAAGCATTGC ((.(.((....)).).))	54.3 °C	-22.5 kcal/mol
GCGAGGCGAAAGCCAAGC ((..(((....)))..))	69.2 °C	-20.5 kcal/mol
GCGAGGCGAAAGCCCCGC (((.(((....))).)))	68.5 °C	-26.6 kcal/mol

Sequence	Tm [1]	folding enthalpy [2]
GCGAGGCGAAAGCCCGGC ((..(((....)))..))	63.8 °C	-10.5 kcal/mol
GCGAGGCGAAAGCGCCGC (((..((....))..)))	63.8 °C	-12.5 kcal/mol
GCGAGGCGAAAGCGTAGC ((.(.((....)).).))	51 °C	-15.4 kcal/mol
GCGAGGCGAAAGCGTGGC ((.(.((....)).).))	48.9 °C	-15.2 kcal/mol
GCGAGGCGAAAGCTGCGC (((..((....))..)))	65.1 °C	-29.5 kcal/mol
GCGAGGCGTCGC ((((....))))	56.6 °C	-14.7 kcal/mol
GCGAGGGGAAACCCCCAC (.(.(((....))).).)	28.6 °C	-10.9 kcal/mol
GCGAGGGGAAACCCTCAC (.(((((....))))).)	45.2 °C	-13.7 kcal/mol
GCGAGGGGAAACTCTCGC (((((.(....).)))))	58 °C	-40.3 kcal/mol
GCGAGTCCGAAAGGACGC (((..(((....))))))	53 °C	-9.26 kcal/mol
GCGAGTCGAAAGACCGC (((.(((....))))))	66.8 °C	-35.1 kcal/mol
GCGAGTCTCGC ((((...))))	50.1 °C	-19.8 kcal/mol
GCGAGTGATCGC ((((....))))	54.3 °C	-21.9 kcal/mol
GCGAGTGGAAACACCCGC (((.(((....))).)))	51.9 °C	-26.4 kcal/mol
GCGAGTGGAAACACTTGC ((.((((....)))).))	53.6 °C	-39.2 kcal/mol
GCGAGTTCGAAAGAACGC (((..(((....))))))	49.5 °C	-11.8 kcal/mol
GCGATAAGTCGC ((((....))))	49.8 °C	-18.9 kcal/mol
GCGATACGTCGC ((((....))))	54.4 °C	-30.6 kcal/mol
GCGATACTTCGC ((((....))))	52.7 °C	-25.9 kcal/mol
GCGATAGATCGC ((((....))))	49.7 °C	-21.7 kcal/mol
GCGATAGCTCGC ((((....))))	65.8 °C	-9.76 kcal/mol
GCGATCATCGC ((((...))))	49.6 °C	-19.5 kcal/mol
GCGATCGAAAGATCCCGC ((((((....)))..)))	37.1 °C	-17.7 kcal/mol
GCGATCGAAAGATCCGC ((((((....))).)))	52 °C	-28.8 kcal/mol

Sequence	Tm [1]	folding enthalpy [2]
GCGATCGAAAGATCTCGC ((((((....)))..)))	44.1 °C	-20.2 kcal/mol
GCGATCGAAAGATGACGC ((((((....)))..)))	44.1 °C	-28.3 kcal/mol
GCGATCGAAAGATGCCGC ((((((....)))..)))	39.6 °C	-17 kcal/mol
GCGATCGAAAGATGGCGC ((((((....)))..)))	53.2 °C	-34.8 kcal/mol
GCGATCGGAAACGATCAC (.(((((....))))).)	46.5 °C	-14.7 kcal/mol
GCGATCGGAAACGGTCGC ((((.((....)).))))	66.8 °C	-39.1 kcal/mol
GCGATCTCGAAAGAGCGC (((..(((....))))))	56.3 °C	-33.1 kcal/mol
GCGATCTTCGC ((((...))))	51.9 °C	-19.4 kcal/mol
GCGATGACGAAAGTCCGC (((..(((....))))))	52 °C	-20 kcal/mol
GCGATGACTCGC ((((....))))	47.2 °C	-21.7 kcal/mol
GCGATGCATCGC ((((....))))	59.6 °C	-32.1 kcal/mol
GCGATGCGAAAGCAAAGC ((..(((....)))..))	61 °C	-32.9 kcal/mol
GCGATGCGAAAGCACGC (((.(((....))))))	68.4 °C	-23.4 kcal/mol
GCGATGCGAAAGCACGGC ((..(((....)))..))	51.2 °C	-16.5 kcal/mol
GCGATGCGAAAGCATGGC ((.((((....)))).))	64.6 °C	-21.2 kcal/mol
GCGATGCGAAAGCCACGC (((..((....))..)))	52.1 °C	-21.1 kcal/mol
GCGATGCGAAAGCCTCGC ((((.((....)).))))	64.6 °C	-40.3 kcal/mol
GCGATGCGAAAGCCTGGC ((.(.((....)).).))	29.1 °C	-11.5 kcal/mol
GCGATGCGAAAGCTGCGC (((..((....))..)))	64.2 °C	-22.7 kcal/mol
GCGATGCGAAAGCTTAGC ((.(.((....)).).))	56.9 °C	-23.6 kcal/mol
GCGATGCGAAAGCTTTGC ((.(.((....)).).))	46.3 °C	-21.2 kcal/mol
GCGATGGCTCGC ((((....))))	47.8 °C	-19.2 kcal/mol
GCGATTCGAAAGAAACGC (((.(((....))).)))	55.7 °C	-47.3 kcal/mol
GCGATTCGAAAGAAGCGC (((.(((....))).)))	68.7 °C	-39.7 kcal/mol

Sequence	Tm [1]	folding enthalpy [2]
GCGATTCTTCGC ((((....))))	53.5 °C	-26.1 kcal/mol
GCGATTTCTCGC ((((....))))	49.5 °C	-24.4 kcal/mol
GCGATTTTCGC ((((...))))	52.3 °C	-22 kcal/mol
GCGCAACCGAAAGGTCGC (((..(((....))))))	55 °C	-23.9 kcal/mol
GCGCAAGGAAACTCGCGC ((((.((....)).))))	54.6 °C	-36.1 kcal/mol
GCGCAAGGAAACTTGCAC (.(((((....))))).)	46.3 °C	-13.4 kcal/mol
GCGCAATCGAAAGATCGC (((..(((....))))))	45.5 °C	-24.1 kcal/mol
GCGCACCGAAAGGTCGC (((.(((....))))))	67 °C	-25.7 kcal/mol
GCGCACGAAAGTGATCGC ((((((....)))..)))	49.6 °C	-24.8 kcal/mol
GCGCACGAAAGTGCCCGC ((((((....)))..)))	47 °C	-12 kcal/mol
GCGCACGGAAACGCGCGC ((((.((....)).))))	69 °C	-40.6 kcal/mol
GCGCAGCGAAAGCACCGC (((..((....))..)))	45.2 °C	-8.24 kcal/mol
GCGCAGCGAAAGCCCCGC (((..((....))..)))	36.4 °C	-5.72 kcal/mol
GCGCAGCGAAAGCCGGGC ((.(.((....)).).))	41.2 °C	-8.2 kcal/mol
GCGCAGCGAAAGCTCCGC (((.(((....))).)))	44.7 °C	-34.1 kcal/mol
GCGCAGCGAAAGCTTTGC ((..(((....)))..))	38.8 °C	-6.59 kcal/mol
GCGCATCGAAAGATCGC (((.(((....))))))	55.8 °C	-37 kcal/mol
GCGCATGGAAACATACGC (((.(((....))).)))	49.5 °C	-40.6 kcal/mol
GCGCATGGAAACATGTGC ((.((((....)))).))	57.1 °C	-36.5 kcal/mol
GCGCCACGAAAGTGACGC (((.(((....))).)))	66 °C	-38.4 kcal/mol
GCGCCAGGAAACTGACGC (((.(((....))).)))	56 °C	-43.1 kcal/mol
GCGCCAGGAAACTGGCAC (.(((((....))))).)	47.5 °C	-12.2 kcal/mol
